Screening data as filed in PubChem.
TCR CD3 inh: human TCR-CD3 binding inhibition. AID 651800. inhibition, % at 9.4 µM. TAMRA-labeled TCR probe fluorescence, biochemical. 0.37% of 360,000 active; in the data active means inhibition above about 19%;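 further: recombinant mutant TCR 2C K166C tagged with TAMRA read by polarization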
mABHD4 FP: inhibits mouse alpha/beta hydrolase domain 4; Q8VD66; purified mABHD4, FP-Rh probe fluorescence polarization; inhibition, % at 8.92 µM; 0.54% of 370,000 active;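 active means inhibition exceeding the mean over every tested compound plus 3 SD, cut at about 30% in these data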
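assay system = mABHD4 protein | compound dosing = single nominal dose of 8.92 µM, 0.89% DMSO final | read-out basis = percent inhibition of probe binding, normalized to plate controls | schedule = Enzyme–compound pre-incubation 45 min, then probe 60 min, both 25 °C | detection = fluorescence polarization, excitation 525 nm, emission 598 nm, BODIPY TMR filters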
SIAE inh: human SIAE inhibition, primary screen; SIAE FP-Rh probe binding, fluorescence polarization; inhibition, % at 9.66 µM; 0.69% of 370,000 active; AID 1053197;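 active means inhibition above a cutoff: mean of compounds within the control limits plus 3 SD of those, cut at about 17% in these data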
TDP2 absorb: TDP2 (human) inhibition, absorbance primary screen; recombinant TDP2, T5PNP hydrolysis, p-nitrophenol absorbance 415 nm; inhibition, % at 12.8 µM; 0.34% of 370,000 active;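 active means inhibition above the mean of all tested compounds plus 3 SD, set per campaign, cut at about 25% in these data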
Target sequence (O95551 whole entry, looked up): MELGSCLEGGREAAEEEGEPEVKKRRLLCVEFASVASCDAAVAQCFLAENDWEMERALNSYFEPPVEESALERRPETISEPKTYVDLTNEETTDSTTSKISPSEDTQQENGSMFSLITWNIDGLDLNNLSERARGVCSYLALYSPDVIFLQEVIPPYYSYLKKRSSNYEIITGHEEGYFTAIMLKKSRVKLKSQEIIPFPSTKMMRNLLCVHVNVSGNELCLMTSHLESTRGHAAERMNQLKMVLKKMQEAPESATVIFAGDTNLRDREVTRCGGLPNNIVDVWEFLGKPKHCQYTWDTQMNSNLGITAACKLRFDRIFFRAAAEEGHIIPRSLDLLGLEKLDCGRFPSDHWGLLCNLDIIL
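Material: recombinant human TDP2; quantity: TDP2 enzyme at 120 nM final; medium: Tris-HCl pH 7.5 with MgCl2; compound: single concentration, 12.8 µM nominal, with 1% DMSO; incubation: 2 h enzyme incubation at 37 °C; signal: epi absorbance; measure: percent inhibition; benchmarks: high control without enzyme, low control DMSO plus TDP2; repeats: singlicate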
HTRA1 inh: blocks human HTRA1 serine peptidase; recombinant HTRA1, FP-rhodamine activity-based probe, fluorescence polarization; 0.5% of 340,000 active; Q92743; inhibition, % at 5.96 µM; in the data active means inhibition above about 36%
PAD4 FP inh: PAD4 (human) enzyme inhibition. Q9UM07. recombinant PAD4, RCA probe fluorescence polarization. inhibition, % at 6.36 µM. 0.41% of 330,000 active. AID 485272;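 active means percent inhibition above a cutoff equal to the mean of all tested compounds plus 3 SD, cut at about 15% in these data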
HTRA1 inh conf: confirmation of human HTRA1 inhibitors; recombinant HTRA1, FP-rhodamine activity-based probe, fluorescence polarization; AID 540248; 66% of 1,600 active; shares compounds with HTRA1 inh; inhibition, % at 5.96 µM;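 active means mean inhibition over three repeats above a set limit taken from the earlier primary screen, cut at about 37% in these data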;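 further: inhibitors block probe binding so polarization drops and inhibition rises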
Each line names hits and unclear results; the compound was inactive in the other large screens (follow-up assays come after a bar, where shown). Most compounds without a hit are left out; they make up all but 2% or so of the library.

CN1CCN(C(c2ccc(C(F)(F)F)cc2)c2ccc3cccnc3c2O)CC1 (centres undefined)	none (no result: HTRA1 inh)
Cc1nn(C)c(C)c1N1C(=O)c2cccc3c(Br)ccc(c23)C1=O	none
O=S1(=O)c2c(cccc2N2CCC[C@H]2CO)O[C@@H]2CCN1C2	none (no result: TCR CD3 inh, HTRA1 inh, PAD4 FP inh)
CC(C)c1ccc(NC(=O)Nc2cc3sccc3n2C)cc1	HTRA1 inh 47 | HTRA1 inh conf inactive
Cc1ccc(CC(=O)OCC(=O)c2ccc[nH]2)cc1C	none
[O-][n+]1cccc2c(Br)cc(Br)c(O)c21	HTRA1 inh 72 | HTRA1 inh conf 41
CC(=O)c1ccc(NC(=O)C(C)OC(=O)CCN=C2NS(=O)(=O)c3ccccc32)cc1 (centres undefined)	none
O=C(CN1CCOCC1)Nc1ccc2c(c1)OCCO2	none
O=C(CCC1CCCN(C(=O)Cn2cnnn2)C1)NCc1ccc(F)c(F)c1 (centres undefined)	none
CCOC(=O)N1CCN(S(=O)(=O)c2ccc(C(=O)NNc3nc4ccc(Cl)cc4s3)cc2)CC1	HTRA1 inh 51 (no result: TCR CD3 inh, mABHD4 FP, SIAE inh, TDP2 absorb) | HTRA1 inh conf 78
CCC(=O)NC(c1ccc(OC)cc1)c1cc(Cl)c2cccnc2c1O (centres undefined)	HTRA1 inh 59 | HTRA1 inh conf 73
C=CCN1C(=O)[C@@H](CC(=O)N2CCOCC2)[C@]2(C(=O)OCC)CCCCC/C=C/12	none (no result: TCR CD3 inh, HTRA1 inh, PAD4 FP inh)
Nc1ccc(Nc2ccccc2N)cc1	HTRA1 inh 64 | HTRA1 inh conf 83
COc1ccc(C2CC(c3ccccc3)=NN2c2ccc(C(N)=O)cc2)cc1 (centres undefined)	none
C[C@H](CCCCC1(C)OCCO1)CCC(=O)N(c1ccccc1)c1ccccc1	none (no result: TCR CD3 inh, HTRA1 inh, PAD4 FP inh)
COc1cnc(-c2ccccn2)nc1Oc1ccc(Cl)c2ccccc12	HTRA1 inh 53 | HTRA1 inh conf 54
Nc1ccc(N2CCCCC2)cc1N1CCCCC1	HTRA1 inh 51 | HTRA1 inh conf 59
Cc1ccccc1OCCCN1CCC(C(O)(c2ccccc2)c2ccccc2)CC1	none (no result: HTRA1 inh, PAD4 FP inh)
Cc1nc(N)sc1-c1csc(NCc2ccccc2)n1	none
CC(=O)NC(c1cc(Cl)c2cccnc2c1O)C(C)C (centres undefined)	HTRA1 inh 53 | HTRA1 inh conf 72
C/C(=N\Nc1nc2ccccc2[nH]1)c1ccc(C)o1	none
CCC(=O)NC(c1ccco1)c1cc(Cl)c2cccnc2c1O (centres undefined)	HTRA1 inh 56 | HTRA1 inh conf 64
CCC(=O)c1ccc(OCC(=O)OCC(=O)Nc2ccc3c(c2)OCCO3)cc1	none
Cc1ccc(S(=O)(=O)Nc2cccc(-c3ccc(N4CCCCCC4)nn3)c2)cc1	none
COc1ccc(C(CNC(=O)CNS(=O)(=O)c2ccc(NC(C)=O)cc2)N2CCOCC2)cc1 (centres undefined)	none
O=C1CC(=Nc2ccc([N+](=O)[O-])cc2)NN1c1c(Cl)cc(Cl)cc1Cl	mABHD4 FP 65, HTRA1 inh 49 (no result: PAD4 FP inh) | HTRA1 inh conf inactive
COc1cc(O)c([C@@H](CC(=O)N2CC(C)CC(C)C2)c2ccc3c(c2)OCO3)c(OC)c1 (some centres undefined)	none (no result: TCR CD3 inh, HTRA1 inh, PAD4 FP inh)
COc1ccccc1N1CCN(Cc2ccc(OC)c(OC)c2OC)CC1	none
CC(=O)Nc1ccc(N(C)C)cc1[N+](=O)[O-]	none
CCN=C1SC(CC(=O)Nc2ccc(C(F)(F)F)cc2)C(=O)N1CC (centres undefined)	none
Oc1ccc(CN2CCCc3ccccc32)c2cccnc12	HTRA1 inh 39 (no result: TCR CD3 inh, mABHD4 FP, SIAE inh, TDP2 absorb) | HTRA1 inh conf inactive
CCC/C=C/c1ccc(CN2C(C(C)C)C(=O)N(Cc3cn(CCC4OCCO4)nn3)CCS2(=O)=O)cc1 (centres undefined)	none (no result: PAD4 FP inh)
COc1cccc(CNc2ccc(N3CCC(C)CC3)cc2)c1OC	HTRA1 inh 52 | HTRA1 inh conf 46
CC(=O)NC(c1ccccc1)c1cc([N+](=O)[O-])c2cccnc2c1O (centres undefined)	HTRA1 inh 53 | HTRA1 inh conf 69
COC(=O)C1=C(C(=O)OC)SC(=C2C(=S)C(C)(C)N(C(=O)C3CC3)c3ccccc32)S1	HTRA1 inh 45 | HTRA1 inh conf 52
CCS(=O)(=O)c1ccc(OC)c(N=Nc2ccc(O)c3ncccc23)c1	HTRA1 inh 45 | HTRA1 inh conf inactive
CCc1ccc(N2CN(Cc3ccco3)CNC2=S)cc1	none
COc1ccc2c(ccc[n+]2[O-])c1	none (no result: PAD4 FP inh)
C=CCNC(=O)c1c[nH]c2ccc(S(=O)(=O)N(C)c3ccc(OCC)cc3)cc2c1=O	none
CC(=O)c1cccc(NC(=O)C(C)OC(=O)CCN=C2NS(=O)(=O)c3ccccc32)c1 (centres undefined)	HTRA1 inh 90 | HTRA1 inh conf inactive
CC(C)C(C(=O)NCc1ccccc1)N(C)Cc1ccc(Cl)c(Cl)c1 (centres undefined)	none (no result: HTRA1 inh, PAD4 FP inh)
Oc1ccccc1C=NNC(=S)Nc1ccc(F)cc1	HTRA1 inh 45 (no result: PAD4 FP inh) | HTRA1 inh conf 46
COc1ccc2cc(CO)n(C)c2c1	HTRA1 inh 42 | HTRA1 inh conf inactive
COc1cccc(-c2nc(Cl)nc3cc(Cl)ccc23)c1	none (no result: HTRA1 inh, PAD4 FP inh)
COCC(C)NC(=O)CSc1ncnc2sc(-c3ccccc3)cc12 (centres undefined)	none
CCOC(=O)C1(C)NC(c2cccs2)C2C(=O)N(c3ccccc3)C(=O)C21 (centres undefined)	none
O=C(/C=C/c1ccccc1Cl)c1ccccc(=O)c1O	HTRA1 inh 44 | HTRA1 inh conf 46
Cc1[nH]c2ccccc2c1C(=O)C(C)OC(=O)c1ccc(NC(=O)CC#N)cc1 (centres undefined)	none
CN(C)c1ccc(C=c2c3ccccc3n3c2c2c([n+]3C)CCCC2)cc1	HTRA1 inh 53 (no result: PAD4 FP inh) | HTRA1 inh conf 55
CCN(CC)S(=O)(=O)c1cc(OC)ccc1N=Nc1ccc(O)c2ncccc12	HTRA1 inh 63 (no result: PAD4 FP inh) | HTRA1 inh conf 69
O=c1[nH]c2ccc(Cl)cc2c(-c2ccccc2)c1SC(=S)N1CCOCC1	HTRA1 inh 42 | HTRA1 inh conf inactive
COc1cc(O)c2c(=O)c3c(O)ccc(O)c3oc2c1	HTRA1 inh 55 | HTRA1 inh conf inactive
CCC(=O)N1CC2(CC(c3cccc(NC(=O)CC(c4ccccc4)c4ccccc4)c3)=NO2)C[C@H]1C(N)=O (some centres undefined)	none
Cc1ccc(C(c2cc(Cl)c3cccnc3c2O)N2CCN(C)CC2)cc1 (centres undefined)	HTRA1 inh 57 (no result: TCR CD3 inh, mABHD4 FP, SIAE inh, TDP2 absorb) | HTRA1 inh conf 70
